Assay results from ChEMBL document CHEMBL4340510, “Design, synthesis, and biological evaluation of truncated deguelin derivatives as Hsp90 inhibitors” (Eur J Med Chem, 2019).

Experiments:
NCI-H1299 [1] = test: Antiproliferative activity against human NCI-H1299 cells assessed as inhibition of cell growth at 10 uM after 72 hrs by MTT assay relative to control; assay type: functional; conditions: NCI-H1299, 72 h, read-out: GI
In short: (§1)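 Cells in RPMI 1640 are seeded at 4,000 cells/well and held 24 h at 37 °C, 5% CO2. Medium is replaced with compound-containing medium (DMSO ≤0.25%) for 72 h at 37 °C. MTT read-out by absorbance at 570 nm. Quadruplicate wells, repeated three times; values are means of three independent experiments.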

NCI-H1299 [2] = test: Antiproliferative activity against human NCI-H1299 cells assessed as inhibition of cell growth at 0.1 uM after 72 hrs by MTT assay relative to control; assay type: functional; conditions: NCI-H1299, 72 h, read-out: GI; in short: as §1
NCI-H1299 [3] = test: Antiproliferative activity against human NCI-H1299 cells assessed as inhibition of cell growth at 1 uM after 72 hrs by MTT assay relative to control; assay type: functional; conditions: NCI-H1299, 72 h, read-out: GI; in short: as §1
[4] = molecular target: Heat shock protein HSP 90-alpha (Homo sapiens, UniProt P07900); test: Inhibition of FITC-geldanamycin binding to recombinant human full-length C-terminal His-tagged HSP90alpha […] (1 to 732 residues) expressed in Escherichia coli after 1 hr by fluorescence polarization assay
A549 = test: Antiproliferative activity against human A549 cells after 72 hrs by MTT assay; assay type: functional, cell-based; conditions: A549, 72 h; in short: as §1
MCF7 = test: Antiproliferative activity against human MCF7 cells after 72 hrs by MTT assay; assay type: functional, cell-based; conditions: MCF7, 72 h; in short: as §1
NCI-H1299 [5] = test: Antiproliferative activity against human NCI-H1299 cells after 72 hrs by MTT assay; assay type: functional, cell-based; conditions: NCI-H1299, 72 h; in short: as §1

| SMILES | inhibition of growth at 10 µM (NCI-H1299 [1]) [%] | inhibition of growth at 0.1 µM (NCI-H1299 [2]) [%] | inhibition of growth at 1 µM (NCI-H1299 [3]) [%] | IC50 [4] [µM] | IC50 (A549) [µM] | IC50 (MCF7) [µM] | IC50 (NCI-H1299 [5]) [µM] |
| --- | --- | --- | --- | --- | --- | --- | --- |
| COc1ccc(CCC(=O)c2ccc3c(c2O)C=CC(C)(C)O3)cc1OC | 30.1 | 3.6 | 8.5 | – | – | – | – |
| COc1ccc(CC(=O)c2ccc3c(c2OC(C)=O)C=CC(C)(C)O3)cc1OC | 19.5 | 4.1 | 6.2 | – | – | – | – |
| CC1(C)C=Cc2c(ccc(C(=O)Cc3ccc(Cl)c(Cl)c3)c2O)O1 | 11.5 | 8.3 | 9.1 | – | – | – | – |
| COc1cc(CC(=O)c2ccc3c(c2O)C=CC(C)(C)O3)cc(OC)c1OC | 49 | 9.7 | 19.7 | 0.43 | 13.1 | 11.2 | 12 |
| CC1(C)C=Cc2c(ccc(C(=O)Cc3ccccc3)c2O)O1 | 15.1 | 3.9 | 7.8 | – | – | – | – |
| CC(C)c1cc(C(=O)N2Cc3ccc(CN4CCN(C)CC4)cc3C2)c(O)cc1O [ONALESPIB] | 95.7 | 94.8 | 96.8 | 0.02 | 0.44 | 0.29 | 0.37 |
| COc1cc(/C=C/C(=O)c2ccc3c(c2O)C=CC(C)(C)O3)cc(OC)c1OC | 12.3 | 3.8 | 8.7 | – | – | – | – |
| COc1ccc(CC(=O)c2ccc3c(c2OC)C=CC(C)(C)O3)cc1OC | 47.3 | 5.1 | 10.7 | 0.09 | 6 | 6.88 | 11.8 |
| COc1c(C(=O)Cc2ccccc2)ccc2c1C=CC(C)(C)O2 | 11.3 | 5.6 | 9.3 | – | – | – | – |
| COc1cc(CC(=O)c2ccc3c(c2OC)C=CC(C)(C)O3)cc(OC)c1 | 40.1 | 7.1 | 10.2 | – | – | – | – |
| COc1c(C(=O)Cc2ccc3c(c2)OCCO3)ccc2c1C=CC(C)(C)O2 | 28.1 | 3.5 | 6.5 | – | – | – | – |
| COc1cc(CC(=O)c2ccc3c(c2OC)C=CC(C)(C)O3)cc(OC)c1OC | 58.3 | 9.6 | 27.4 | 0.63 | 6.15 | 5.08 | 7.2 |
| COc1ccc(CC(=O)c2ccc3c(c2O)C=CC(C)(C)O3)cc1 | 16.1 | 6.1 | 7.1 | – | – | – | – |
| COc1ccc(/C=C/c2ccc3c(c2OC)C=CC(C)(C)O3)cc1OC | 14.4 | 5.2 | 8.6 | – | – | – | – |
| COc1ccc(CC(=O)c2ccc3c(c2O)C=CC(C)(C)O3)cc1OC | 45.3 | 4.8 | 8.2 | – | – | – | – |
| COc1ccc(CC(O)c2ccc3c(c2OC)C=CC(C)(C)O3)cc1OC (stereo not drawn) | 19.8 | 6.5 | 10.8 | – | – | – | – |
| COc1ccc(OC)c(CC(=O)c2ccc3c(c2OC)C=CC(C)(C)O3)c1 | 38.2 | 4.7 | 10.4 | – | – | – | – |
| COc1c(C(=O)C(C)c2ccccc2)ccc2c1C=CC(C)(C)O2 (stereo not drawn) | 15.5 | 4.5 | 6.5 | – | – | – | – |
| COc1cc(CC(=O)c2ccc3c(c2OC)CCC(C)(C)O3)cc(OC)c1OC | 67.5 | 11 | 30.6 | 0.28 | 5.33 | 5.22 | 5.72 |
| COc1cc2c(cc1OC)[C@@H]1C(=O)c3ccc4c(c3O[C@@H]1CO2)C=CC(C)(C)O4 [DEGUELIN] | 65.3 | 9.9 | 28.5 | 1.63 | 6.05 | 8.17 | 5.67 |
| COc1ccc(CC(=O)c2ccc3c(c2OC)C=CC(C)(C)O3)cc1 | 10.6 | 3.6 | 7.3 | – | – | – | – |
| COc1ccc(/C=C/C(=O)c2ccc3c(c2O)C=CC(C)(C)O3)cc1OC | 10.7 | 5.3 | 6.4 | – | – | – | – |
| COc1ccc(C(C)C(=O)c2ccc3c(c2OC)C=CC(C)(C)O3)cc1 (stereo not drawn) | 13.3 | 7.1 | 10.8 | – | – | – | – |
| COc1ccc(CC(=O)c2ccc3c(c2OC)CCC(C)(C)O3)cc1OC | 49.3 | 7.2 | 12.4 | 0.15 | 7.2 | 7.86 | 12.6 |
| COc1ccc(C(Cc2ccccc2)C(=O)c2ccc3c(c2OCc2ccccc2)C=CC(C)(C)O3)cc1OC (stereo not drawn) | 9.9 | 2.1 | 2.5 | – | – | – | – |
